In one test the test system is Artemia salina. Kind of test: Cytotoxicity against Artemia salina assessed as induction of shrimp mortality incubated for 24 hrs. The format is functional. Particulars: for LC50: read-out: LD50 (the source's name).
The test system of another test is MDA-MB-231. Kind of test: Antiproliferative activity against human MDA-MB-231 cells assessed as inhibition of cell proliferation incubated for 72 hrs by SRB assay. Particulars: MDA-MB-231, 72 h. The format is functional, cell-based. The method in brief: (§1)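 Seeded at 1 × 10^4 cells/well (MCF-7: EMEM + 10% FBS; MDA-MB-231: EMEM + 10% NuSerum; NIH3T3: DMEM + 5% NuSerum + 1% antibiotics). Exposed to 1.25–40 μM final (DMSO stock diluted in water) for 72 h at 37 °C, 5% CO2. Day-0 plate used. Fixed with TCA (10% final, 4 °C, 1 h), stained with 0.4% SRB, dye dissolved in 10 mM Tris. IC50 derived. Podophyllotoxin and 0.5% DMSO as controls.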
On the technique in general: The SRB assay estimates cell density from bound dye.

The subject of the next test is MCF7. Description: Antiproliferative activity against human MCF7 cells assessed as inhibition of cell proliferation incubated for 72 hrs by SRB assay. The format is functional, cell-based. Particulars: MCF7, 72 h. An outline of the steps:
as §1

A short description of test [1]: Antiproliferative activity against mouse NIH/3T3 cells assessed as inhibition of cell proliferation incubated for 72 hrs by SRB assay. The format is cell-based. Particulars: NIH3T3, 72 h. The method in brief:
as §1

A word on the IC50: it is the point on the concentration scale where inhibition reaches its midpoint.

For `COc1c(C)c(O)c2c(=O)c(-c3ccc(O)cc3)coc2c1C`, in the test on Artemia salina, the Activity entry is “Dose-dependent effect”. For the same compound, in the test on Artemia salina, the LC50 was 20.2 µM. Further, the half-inhibitory concentration (IC50) is 7 µM with MDA-MB-231, more than 40 µM in the test with MCF7 and more than 40 µM in test [1].

For `COc1cc([C@@H]2c3cc4c(cc3[C@H](O)[C@H]3COC(=O)[C@H]23)OCO4)cc(OC)c1OC` [PODOFILOX], the IC50 is 0.079 µM in the test on MDA-MB-231 and 0.084 µM in test [1].

As for `COc1c(C)c(O)c2c(=O)cc(-c3ccc(O)cc3)oc2c1C` [SIDEROXYLIN], the Activity entry in the test on Artemia salina was “Dose-dependent effect”. In addition, in the test with Artemia salina, the LC50 is 80.1 µM. Moreover, the IC50 is 36.9 µM with MDA-MB-231, 14.7 µM in the test on MCF7 and more than 40 µM in test [1].

The values above are taken from ChEMBL document CHEMBL3588840, “An Isoflavone from Leiophyllum buxifolium and Its Antiproliferative Effect” (J Nat Prod, 2015).
